Assays:
[1] = Metabolic stability in mouse plasma assessed as compound remaining at 10 uM after 1 hr by LC/MS/MS analysis; type: ADME, cell-free; conditions: read-out: Stability
Summary of the method: (§1)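 Prodrug at 10 µM spiked into mouse or human plasma or liver microsomes, incubated at 37 °C on an orbital shaker. Triplicate aliquots taken at 0, 30 and 60 min, quenched with 3 volumes of ice-cold acetonitrile containing losartan internal standard, vortexed, spun 12000 g for 10 min. Parent disappearance followed by LC/MS/MS and reported as % remaining at 1 h.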

[2] = Metabolic stability in human liver microsomes assessed as compound remaining at 10 uM after 1 hr by LC/MS/MS analysis; type: ADME; conditions: read-out: Stability; summary of the method: as §1
[3] = Metabolic stability in mouse liver microsomes assessed as compound remaining at 10 uM after 1 hr by LC/MS/MS analysis; type: ADME; conditions: read-out: Stability; summary of the method: as §1
Plasma [4] = experiment: Prodrug activation in mouse plasma assessed as 2-phosphonomethylpentanedioic acid formation at 30 mg/kg administered via oral gavage after 30 mins by LC/MS/MS analysis; type: organism-based; conditions: in vivo, 0.5 h
Summary of the method: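 Mice given prodrug orally at 30 mg/kg (equivalent of 1), 10 mL/kg volume; blood taken at 30 min, N=3. Plasma extracted with methanol containing 2-PMSA internal standard. Released 1 measured selectively after mild MTBSTFA derivatization (~60 °C, 40 min) by LC/MS/MS. Total prodrug plus metabolites measured separately after n-butanol/3N HCl derivatization (60°C, 30 min), which converts all species to butyl esters of 1.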

[5] = Metabolic stability in human plasma assessed as compound remaining at 10 uM after 1 hr by LC/MS/MS analysis; type: ADME, cell-free; conditions: read-out: Stability; summary of the method: as §1
[6] = Chemical stability of compound; type: physicochemical
[7] = AUC (0 to t hrs) in mouse at 30 mg/kg administered via oral gavage measured after 15 mins to 4 hrs by LC/MS/MS analysis; type: ADME, organism-based; design: time lower 0.25 hr, dose 30 mg/kg, time upper 4 hr, route oral; conditions: in vivo
Summary of the method: (§2)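 Mice were dosed by oral gavage at 30 mg/kg (parent-drug equivalent) in 10 mL/kg. Blood was taken by cardiac puncture at 0, 15 and 30 min and 1, 2 and 4 h, n=3 per time point. Plasma was stored at -80 °C and the released parent drug measured by LC/MS/MS. Cmax and Tmax are observed values; AUC is the log-linear trapezoidal AUClast.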

[8] = Cmax in mouse at 10 mg/kg administered via oral gavage measured after 15 mins to 4 hrs by LC/MS/MS analysis; type: ADME, organism-based; design: dose 10 mg/kg, route oral; conditions: in vivo
[9] = AUC (0 to t hrs) in mouse at 10 mg/kg administered via oral gavage measured after 15 mins to 4 hrs by LC/MS/MS analysis; type: ADME, organism-based; design: dose 10 mg/kg, time 0.25-4 hr, route oral; conditions: in vivo
Plasma [10] = experiment: Plasma concentration in rhesus monkey at 10 mg/kg, po measured at 0.25 to 2 hrs post dose; type: ADME, organism-based, Macaca mulatta; conditions: in vivo
[11] = Tmax in mouse at 30 mg/kg administered via oral gavage measured after 15 mins to 4 hrs by LC/MS/MS analysis; type: ADME, organism-based; conditions: in vivo; summary of the method: as §2
[12] = Cmax in mouse at 30 mg/kg administered via oral gavage measured after 15 mins to 4 hrs by LC/MS/MS analysis; type: ADME, organism-based; design: dose 30 mg/kg, route oral; conditions: in vivo; summary of the method: as §2
Mus musculus [13] = experiment: Tmax in mouse assessed as 2-phosphonomethylpentanedioic acid at 30 mg/kg administered via oral gavage measured after 15 mins to 4 hrs by LC/MS/MS analysis; type: ADME, organism-based; conditions: in vivo
Summary of the method: (§3)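 Mice dosed orally at 30 mg/kg (equivalent of 1), 10 mL/kg dosing volume. Cardiac-puncture blood at 0, 15, 30 min, 1, 2, 4 h, n=3 per time point; plasma stored at -80°C. Methanol precipitation with 2-PMSA internal standard, then mild MTBSTFA derivatization (~60 °C, 40 min) so only free 1 is measured by LC/MS/MS. Cmax/Tmax observed; AUC to last sample by log-linear trapezoidal rule.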

Mus musculus [14] = experiment: Cmax in mouse assessed as 2-phosphonomethylpentanedioic acid at 30 mg/kg administered via oral gavage measured after 15 mins to 4 hrs by LC/MS/MS analysis; type: ADME, organism-based; design: dose 30 mg/kg, route oral; conditions: in vivo; summary of the method: as §3
Mus musculus [15] = experiment: AUC (0 to t) in mouse assessed as 2-phosphonomethylpentanedioic acid at 30 mg/kg administered via oral gavage measured after 15 mins to 4 hrs by LC/MS/MS analysis; type: ADME, organism-based; design: time upper 4 hr, dose 30 mg/kg, time lower 0.25 hr, route oral; conditions: in vivo; summary of the method: as §3
Canis familiaris [16] = experiment: Cmax in beagle dog assessed as 2-phosphonomethylpentanedioic acid at 10 mg/kg administered via oral gavage measured after 30 mins to 8 hrs by LC/MS/MS analysis; type: ADME, organism-based, Canis lupus familiaris; design: dose 10 mg/kg, route oral; conditions: in vivo
Summary of the method: (§4)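 Single beagle dog given oral dose of 10 mg/kg (expressed as equivalent of 1). Jugular venipuncture blood at 0, 30 min, 1, 2, 4, 6, 8 h into potassium oxalate/NaF tubes, kept on wet ice, spun 3000 x g, 4°C, 5 min; plasma frozen at -60 to -80°C. LC/MS/MS. Cmax and Tmax taken as observed values; AUC to last sample by log-linear trapezoidal rule.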

Canis familiaris [17] = experiment: AUC (0 to t) in beagle dog assessed as 2-phosphonomethylpentanedioic acid at 10 mg/kg administered via oral gavage measured after 30 mins to 8 hrs by LC/MS/MS analysis; type: ADME, organism-based, Canis lupus familiaris; design: dose 10 mg/kg, time upper 8 hr, time lower 0.5 hr, route oral; conditions: in vivo; summary of the method: as §4
Canis familiaris [18] = experiment: Tmax in beagle dog assessed as 2-phosphonomethylpentanedioic acid at 10 mg/kg administered via oral gavage measured after 30 mins to 8 hrs by LC/MS/MS analysis; type: ADME, organism-based, Canis lupus familiaris; conditions: in vivo; summary of the method: as §4

| SMILES | remaining at 1 h, 10 µM [1] [%] | remaining at 1 h, 10 µM [2] [%] | remaining at 1 h, 10 µM [3] [%] | Drug metabolism (Plasma [4]) [µM] | remaining at 1 h, 10 µM [5] [%] | further results |
| --- | --- | --- | --- | --- | --- | --- |
| CC(C)(C)C(=O)OCOC(=O)C(CCC(=O)O)CP(=O)(OCOC(=O)C(C)(C)C)OCOC(=O)C(C)(C)C (configuration not stated) | 0 | 0 | 0 | 15.8 | 79 | – |
| CCOC(=O)CCC(CP(=O)(O)O)C(=O)OCC (configuration not stated) | 59 | 88 | 83 | – | 73 | – |
| CCOC(=O)C(CCC(=O)O)CP(=O)(OCOC(=O)OC(C)C)OCOC(=O)OC(C)C (configuration not stated) | 0 | 32 | 0 | 0.49 | 80 | – |
| CC(C)OC(=O)OCOP(=O)(CC(CCC(=O)O)C(=O)O)OCOC(=O)OC(C)C (configuration not stated) | – | – | – | – | – | Stability [6]: Unstable |
| COC(=O)CCC(CP(=O)(OCOC(=O)C(C)(C)C)OCOC(=O)C(C)(C)C)C(=O)OC (configuration not stated) | 0 | 0 | 0 | – | 29 | – |
| O=C(O)CCC(CP(=O)(O)O)C(=O)O (configuration not stated) | 85 | 91 | 100 | – | 83 | AUC(0-t) [7]: 1.94 µM·h; Cmax [8]: 280 nM; AUC(0-t) [9]: 0.6 µM·h; concentration (Plasma [10]): 180 nM; Tmax [11]: 1 h; Cmax [12]: 860 nM |
| CC(C)OC(=O)OCOC(=O)C(CCC(=O)O)CP(=O)(OCOC(=O)OC(C)C)OCOC(=O)OC(C)C (configuration not stated) | 0 | 0 | 0 | 15.66 | 48 | Tmax (Mus musculus [13]): 0.5 h; Cmax (Mus musculus [14]): 15100 nM; AUCt (Mus musculus [15]): 35.9 µM·h; Cmax (Canis familiaris [16]): 51100 nM; AUCt (Canis familiaris [17]): 126 µM·h; Tmax (Canis familiaris [18]): 1 h |
| COC(=O)C(CCC(=O)O)CP(=O)(OCOC(=O)C(C)(C)C)OCOC(=O)C(C)(C)C (configuration not stated) | 0 | 54 | 0 | 0.74 | 82 | – |
| COC(=O)CCC(CP(=O)(O)O)C(=O)OC (configuration not stated) | 86 | 103 | 101 | – | 96 | – |
| CCOC(=O)CCC(CP(=O)(OCOC(=O)C(C)(C)C)OCOC(=O)C(C)(C)C)C(=O)OCC (configuration not stated) | 0 | 0 | 0 | – | 18 | – |
| COC(=O)CCC(CP(=O)(OCOC(=O)OC(C)C)OCOC(=O)OC(C)C)C(=O)OC (configuration not stated) | 0.1 | 0 | 0.1 | – | 0 | – |
| CCOC(=O)C(CCC(=O)O)CP(=O)(OCOC(=O)C(C)(C)C)OCOC(=O)C(C)(C)C (configuration not stated) | 3 | 26 | 0 | 0.54 | 61 | – |

— ChEMBL document CHEMBL3792359, “Discovery of Orally Available Prodrugs of the Glutamate Carboxypeptidase II (GCPII) Inhibitor 2-Phosphonomethylpentanedioic Acid (2-PMPA)” (J Med Chem, 2016)
